Shown are actives, neighbours in structure and some others; about 2.3% of the full set was active somewhere.
CRFR2-BP antag: blocks CRF-induced signaling of the CRF-BP/CRF-R2 complex. HEK293 CRF-R2/CRF-BP, CRF-induced calcium fluorescence. inhibition, % at 11.8 µM. hit rate 0.59% among 350,000;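 active means inhibition of the ligand-induced calcium signal above about 50% at the single tested concentration, limit read from the data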
HNF4A DNA FP: change in binding of human HNF4 alpha to DNA; P41235; HNF4a-FITC DNA binding, fluorescence polarization, 1 h; activity change, % at 10 µM; hit rate 0.3% among 360,000; AID 1224865; in the data active means activity change above about 30%, passing the limit was not always enough
Rpn11 block: inhibitors of human proteasome Rpn11 | calls only at 20 µM | human 26S proteasome, Ub4-pepOG fluorescence polarization; 20S core pre-blocked with epoxomicin | hit rate 0.59% among 360,000;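 active means inhibition at 20 µM, scaled to each plate's controls, above about 33%, limit read from the data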
CRFBP-R2 agonist: agonists of human CRF-binding protein/CRF-R2 receptor complex; hit rate 0.46% among 350,000; HEK293 CRF-R2/CRF-BP, calcium dye fluorescence (FLIPR); percent of saturating CRF peptide response; activation, % at 13.2 µM; AID 588473;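 active means activation of at least 50%, plus an integration ratio under a set limit after plate pattern correction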;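 further: plate controls were neutral control wells without compound for no effect and CRF at EC100 for full effect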
CSN deneddyl inh: CSN deneddylation inhibition. Q92905. Purified CSN, SCF-Nedd8-OG deneddylation, fluorescence polarization. inhibition, % at 12.5 µM. hit rate 0.38% among 360,000;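 active means pattern-corrected inhibition above about 35%, with an unprinted fluorescence ratio check between 0.5 and 1.5, limit read from the data, passing the limit was not always enough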;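 further: 0% = enzyme with substrate and 100% = substrate without enzyme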
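Test system: Human Csn5 produced in HEK293T cells | Compound: 12.5 µM single point | Times: 90 min, room temperature | Signal: Fluorescence polarization readout | Read-out basis: % inhibition of substrate cleavage by Csn5 | Controls: no-enzyme wells high, enzyme-with-substrate wells low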
TPT1 inhibitor: C. albicans TPT1 enzyme inhibition; recombinant caTPT1, FP RNA substrate dephosphorylation; inhibition, % at 5 µM; hit rate 0.81% among 300,000; AID 1962;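 active means inhibition above the mean of all tested compounds plus 3 SD, set per screening campaign, cut at about 24% in these data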;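 further: plate controls were DMSO alone for no effect and ferristatin control at 100 nM for full effect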
Rpn11 inh conf: confirmation of human proteasome Rpn11 inhibitors; shares compounds with Rpn11 block; purified human 26S proteasome, Ub4-pepOG fluorescence polarization; proteasome pretreated with epoxomicin; inhibition, % at 20 µM; hit rate 29% among 1,900
MMP-2 counter-1: blocks human MMP-2, flagging nonselective RPN11 hits; hit rate 4% among 1,900; AID 602330; recombinant MMP-2, FRET peptide cleavage fluorescence; shares compounds with Rpn11 block; inhibition, % at 20 µM;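 further: human MMP-2 activated beforehand with APMA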
Thrombin inh: thrombin (bovine) inhibition counter-screen | inhibition, % at 20 µM | AID 602333 | shares compounds with Rpn11 block | bovine thrombin cleavage of Ub4-pepOG, fluorescence polarization | hit rate 13% among 1,900;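 active means mean inhibition at least 40% at 20 µM, or signal 3 deviations below plate average, so some actives read negative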;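 further: plate controls were thrombin with DMSO for no effect and buffer wells lacking thrombin for full effect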
Target sequence (P00735 whole entry, looked up): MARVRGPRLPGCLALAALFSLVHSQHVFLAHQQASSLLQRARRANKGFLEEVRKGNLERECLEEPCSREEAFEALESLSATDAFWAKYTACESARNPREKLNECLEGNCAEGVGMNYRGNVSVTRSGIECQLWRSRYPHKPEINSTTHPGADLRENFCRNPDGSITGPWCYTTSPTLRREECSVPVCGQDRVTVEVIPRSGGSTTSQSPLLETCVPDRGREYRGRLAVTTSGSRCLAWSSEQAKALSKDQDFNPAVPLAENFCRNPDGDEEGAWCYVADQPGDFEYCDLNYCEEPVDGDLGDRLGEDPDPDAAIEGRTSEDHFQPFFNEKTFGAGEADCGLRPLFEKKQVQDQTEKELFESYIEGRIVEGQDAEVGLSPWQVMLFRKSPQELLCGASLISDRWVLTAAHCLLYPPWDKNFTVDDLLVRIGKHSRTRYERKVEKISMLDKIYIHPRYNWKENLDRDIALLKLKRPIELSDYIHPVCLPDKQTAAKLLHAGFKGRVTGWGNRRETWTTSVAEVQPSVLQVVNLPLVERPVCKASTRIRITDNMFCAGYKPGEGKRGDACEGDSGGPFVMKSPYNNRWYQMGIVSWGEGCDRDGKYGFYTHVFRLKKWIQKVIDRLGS
CSN deneddyl val: Csn5 (human) deneddylation inhibition, single-concentration validation | Csn5 deneddylation of SCF-Nedd8OG, fluorescence polarization, 90 min | inhibition, % at 16.6 µM | shares compounds with CSN deneddyl inh | hit rate 62% among 540; in the data active means inhibition above about 50%;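 further: 0% = DMSO with enzyme and 100% = no enzyme wells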
MMP-2 counter-2: MMP-2 (human) inhibition, counter-screen for CSN hits; inhibition, % at 16.6 µM; AID 720655; hit rate 33% among 540; recombinant MMP-2, FRET substrate fluorescence, 60 min; shares compounds with CSN deneddyl inh;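 active means corrected plate-normalized z-score of 5 or more, or -5 or less, or inhibition of 15% or more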;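 further: plate controls were DMSO wells with enzyme for no effect and buffer wells lacking MMP-2 for full effect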
Thrombin cntr: thrombin (bovine) inhibition, counter-screen for CSN hits; hit rate 49% among 540; bovine thrombin cleavage of Ub4-pepOG, fluorescence polarization; inhibition, % at 16.6 µM; shares compounds with CSN deneddyl inh;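 active means inhibition at or above a set limit, with a fluorescence interference ratio between 0.5 and a set maximum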
Active calls of the source: *; i = inactive; . = not tested or not shown; + = active, no number. Unless noted, no stated cut-off is given here; in the data, active means inhibition above about 40%; inactive means the rest.

SMILES	CRFR2-BP antag	HNF4A DNA FP	Rpn11 block	CRFBP-R2 agonist	CSN deneddyl inh	TPT1 inhibitor	Rpn11 inh conf	MMP-2 counter-1	Thrombin inh	CSN deneddyl val	MMP-2 counter-2	Thrombin cntr
O=C1NC(=S)N/C1=C\c1ccccc1OCc1ccc(C(=O)O)cc1	-6	3	i	1	4	0	.	.	.	.	.	.
Cc1cc2c(=Cc3ccc(N(C)C)cc3)c3ccccc3n2[n+]1C	108*	195	+	-1	86*	.	135*	-11	145*	44	-22	60*
Cc1nc(-c2ccc(C(=O)Nc3ccc(F)cc3)cc2)cs1	-17	5	+	5	6	0	24	-11	-8	.	.	.
COc1ccc(O)c(/C=N/NC(=O)c2c(C)nnn2-c2nonc2N)c1	-9	41*	+	-1	88*	-5	184*	21	26	-8	33*	8
O=[N+]([O-])c1ccc(N/N=C/c2sc(N3CCOCC3)nc2-c2ccccc2)c(S(=O)(=O)Nc2ccccc2Cl)c1	-39	60*	+	67*	51*	.	55*	-2	46*	83*	-4	36*
O=C(Nc1ccccc1OC(F)F)c1oc2ccccc2c1COc1ccccc1	-16	0	i	6	1	4	.	.	.	.	.	.
Cc1ccc(NC(=O)CN(C)Cc2ccc(Cl)cc2)cc1	-4	2	i	-2	5	-2	.	.	.	.	.	.
O=C(COC(=O)[C@H](Cc1ccccc1)NC(=O)c1cccs1)Nc1c(Cl)cccc1Cl	-38	-4	i	0	-11	0	.	.	.	.	.	.
COc1ccc(S(=O)(=O)N2CCN(C(=O)C3COc4ccccc4O3)CC2)cc1 (stereo unspecified)	1	-48	+	-1	45*	.	65*	15	58*	.	8	16*
COc1ccccc1-c1csc(-n2ncc(C#N)c2N)n1	.	241	+	.	68*	7	45*	50*	-16	-6	72*	17*
CCC/C(=N\NC(=O)C1CC1)c1ccc(Br)cc1	-3	4	i	-3	-4	-2	.	.	.	.	.	.
Cn1c(=O)oc2cc(S(=O)(=O)Nc3cccc4c3CCCC4)ccc21	-5	6	+	1	14	14	38	20	24	.	.	.
CNC(=O)c1[nH]cnc1C(=O)Nc1cccc(Cl)c1	2	2	i	1	-6	.	.	.	.	.	.	.
Cc1cc(C)n(-c2nc3ccccc3nc2Nc2ccc3c(c2)OCO3)n1	-5	2	i	1	-2	5	.	.	.	.	.	.
O=C(Nc1ccccc1N1CCCCC1)c1ccccc1F	-36	2	i	-1	-8	-5	.	.	.	.	.	.
CCOc1ccc(-n2c(SCc3ccc(C#N)cc3)nnc2-c2cccnc2)cc1	19	0	i	0	-3	0	.	.	.	.	.	.
Cc1ccc2[nH]c(=O)c(CN(CCc3ccccc3)C(c3nnnn3Cc3ccco3)C(C)C)cc2c1 (stereo unspecified)	-16	9	+	0	38*	15	24	9	2	88*	1	14
